# Screening data: PubChem BioAssay, The Scripps Research Institute Molecular Screening Center
# Only some compounds are listed: those with a hit (about 2.7% of all), similar ones and a draw of the others.
# PAD4 inh: human PAD4 inhibitors, primary screen, biochemical, fluorescence polarization, 1536-well format | recombinant PAD4, RCA probe fluorescence polarization | inhibition, % at 6.36 µM | 0.41% of 330,000 active | Protein-arginine deiminase type-4 (Homo sapiens), Q9UM07;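 active = percent inhibition above a cutoff equal to the mean of all tested compounds plus 3 SD, cut at about 15% in these data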;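 note: 0% = PAD4 with RCA probe and DMSO and 100% = probe without PAD4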
# PRMT1 inh: PRMT1 methyltransferase inhibitors, primary screen, biochemical, fluorescence polarization; Protein arginine N-methyltransferase 1 (Homo sapiens), Q99873; inhibition, % at 2.79 µM; recombinant PRMT1, activity-based probe fluorescence polarization; 1.3% of 370,000 active;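 active = inhibition above about 21% made by adding two undisclosed values, limit read from the data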
# RBBP9 inhibitor: human RBBP9 inhibitors, primary screen, biochemical, fluorescence polarization, FP-Rh probe, HTS; recombinant RBBP9; inhibition, % at 7.94 µM; Serine hydrolase RBBP9 (Homo sapiens), O75884; 0.2% of 220,000 active;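 active = inhibition above the campaign mean of all tested compounds plus 3 SD, cut at about 14% in these data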;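 note: plate controls were DMSO wells with RBBP9 for no effect and wells lacking RBBP9 protein for full effect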
# Target sequence (O75884 whole entry, looked up): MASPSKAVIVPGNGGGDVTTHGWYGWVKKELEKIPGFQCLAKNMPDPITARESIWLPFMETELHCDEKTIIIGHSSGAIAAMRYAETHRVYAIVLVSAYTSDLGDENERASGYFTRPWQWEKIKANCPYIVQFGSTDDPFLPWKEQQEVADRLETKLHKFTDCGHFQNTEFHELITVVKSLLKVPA
#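 Measured by – fluorescence polarization · Test system – RBBP9 protein · Input – 2.5 µM RBBP9 dispensing solution, before mixing · Measure – percent inhibition from mP, scaled between DMSO and no-protein wells · Benchmarks – DMSO-treated enzyme wells and wells lacking RBBP9 · Times – preincubation 30 min plus labeling 45 min at 25 °C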
# GSTO1 counter: inhibitors of recombinant GSTO1, primary screen, counter-screen for RBBP9 inhibitor project, biochemical, fluorescence polarization. inhibition, % at 5.96 µM. AID 1974, 2009. Glutathione S-transferase omega-1 (Homo sapiens), P78417. activity-based probe fluorescence polarization. 1.1% of 300,000 active;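 active = inhibition above the campaign mean inhibition plus 3 SD, cut at about 35% in these data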;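 note: 0% = GSTO1-1 with DMSO and 100% = wells lacking GSTO1-1 enzyme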
# Target sequence (P78417 whole entry, looked up): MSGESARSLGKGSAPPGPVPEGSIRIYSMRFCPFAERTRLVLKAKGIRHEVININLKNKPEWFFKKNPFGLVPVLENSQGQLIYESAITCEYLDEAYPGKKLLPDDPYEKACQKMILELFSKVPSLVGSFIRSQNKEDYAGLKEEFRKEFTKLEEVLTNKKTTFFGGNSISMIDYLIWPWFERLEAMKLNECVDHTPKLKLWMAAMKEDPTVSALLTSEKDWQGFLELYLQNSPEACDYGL
# SIAE inh: human SIAE inhibitors, primary screen, biochemical, fluorescence polarization, FP-Rh probe, 1536-well HTS. Sialate O-acetylesterase (Homo sapiens), Q9HAT2. SIAE FP-Rh probe binding. inhibition, % at 9.66 µM. 0.69% of 370,000 active. AID 1053197, 2014;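 active = inhibition above a cutoff: mean of compounds within the control limits plus 3 SD of those, cut at about 17% in these data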;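 note: 0% = plate median of compound wells and 100% = probe without SIAE protein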
# PRMT1 confirm: PRMT1 methyltransferase inhibitors, confirmation, biochemical, fluorescence polarization, triplicate | inhibition, % at 2.79 µM | shares compounds with PRMT1 inh | 42% of 3,300 active | recombinant His-PRMT1, activity-based probe fluorescence polarization;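 active = mean inhibition across replicates above the hit cutoff derived for the earlier primary screen, cut at about 22% in these data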
# Active calls of the source: *; . = not tested or not shown.
SMILES,PAD4 inh,PRMT1 inh,RBBP9 inhibitor,GSTO1 counter,SIAE inh,PRMT1 confirm
Cn1nnnc1SC1CC(=O)N(c2ccccc2)C1=O (stereo not drawn),-3,56*,0,9,-5,75*
CC1OC2CC(=O)OC2C2=C1C(=O)c1c(O)cccc1C2=O (stereo not drawn),.,90*,.,.,13,73*
Fc1cccc(Cc2c(-c3ccco3)nc3ccc(Br)cn23)c1,.,34*,.,.,-7,11
Cc1nnc(SCC(=O)N2CCOCC2)c2ccccc12,14,7,-8,7,4,.
Cc1ccc(/C=N/n2c(-c3cccs3)n[nH]c2=S)cc1,4,25*,-9,-14,-1,13
C=CCN1C(=O)N/C(=C/c2ccc(N3CCOCC3)o2)C1=O,0,12,8,9,0,.
O=C(CSc1nc2cc(S(=O)(=O)N3CCOCC3)ccc2o1)NC1CCCc2ccccc21 (stereo not drawn),2,30*,-3,-6,-3,25*
CCOc1ccc(N=c2scc(-c3ccc(OC)cc3)n2CCO)cc1,-2,26*,-10,4,3,-1
Cc1ccccc1OCCCC(=O)Nc1ccc(S(=O)(=O)Nc2onc(C)c2C)cc1,-2,-4,.,6,4,.
Cc1ccc(/C=C/C(=O)NCc2ccco2)o1,-2,13,-3,-3,-6,.
CN(C(=O)CNC(=O)c1ccccc1OCC(=O)Nc1ccc(Br)cc1)c1ccccc1,.,1,.,.,-6,.
CSc1oc(-c2ccccc2)nc1C(N)=O,-6,-4,2,4,0,.
COc1ccc(C=Cc2ccc3ccccc3n2)c(OC)c1,.,147*,.,.,9,7
O=C1CC(Sc2nnnn2C2CCCCC2)C(=O)N1c1ccccc1 (stereo not drawn),-3,75*,-9,-2,-1,73*
Cc1cccc(N2C(=O)CC(Sc3nc(C)cc(C)n3)C2=O)c1 (stereo not drawn),-4,2,-7,3,-6,.
CCOC(=O)N1C(=O)C[C@](Sc2ccc(OC)cc2)(C(=O)N2CCOCC2)[C@H]1c1ccc(OC)cc1,.,47*,.,.,0,43*
COc1ccc(C(C)=O)cc1COc1cccc2c1OC(C)(C)C2,.,-5,.,.,-11,.
CCOC(=O)C1=C(O)/C(=C/c2ccc(CNC(=O)C(=O)Nc3ccc(C)cc3)o2)N=C1C,-10,48*,1,14,9,0
NC(=O)C1CCN(C(=S)c2ccc(-c3ccc(Br)cc3)o2)CC1,-11,46*,-10,7,-1,60*
CCc1[nH]nc2c1C(c1ccsc1)C(C#N)=C(N)O2 (stereo not drawn),-4,2,-5,4,-4,.
CCOC(=O)c1c(SCCN2CCCCC2)n(-c2ccccc2)c(=S)n(-c2ccccc2)c1=O,.,31*,.,.,-5,4
O=C(OCC(=O)N(C1CCCCC1)C1CCCCC1)c1ccccc1O,-2,0,.,-6,3,.
COc1cc(/C=N/Nc2ccccc2[N+](=O)[O-])ccc1OC(=O)c1ccccc1F,8,0,8,3,4,.
Cc1ccc(S(=O)(=O)NCC23C=CC(O2)C2C(=O)N(c4ccccc4)C(=O)C23)cc1 (stereo not drawn),3,81*,5,6,2,11
COc1ccc(/C=N/n2c(-c3cccs3)n[nH]c2=S)cc1,4,11,-9,-15,1,.
Cc1cc(O)c(N=Cc2cc3c(cc2[N+](=O)[O-])OCO3)cc1C,-5,25*,.,34,8,22*
COc1ccc(CCNc2ncnc3cc(OC)c(OC)cc23)cc1OC,.,3,3,.,-6,.
CSc1ccc(S(=O)(=O)N2CCC(C(=O)N3CCOCC3)CC2)cc1,-3,2,.,-7,1,.
O=c1cc(-c2ccccc2)nc(Cc2c(Cl)cccc2Cl)[nH]1,3,0,.,5,-5,.
